High-throughput results as filed in PubChem BioAssay.
Sampled rows, rich in hits. Any-hit rate of the full collection: about 2.9%.
CHO-K1 Ca ag = counter-screen for M1 agonists: effect in parental CHO-K1 cells | actives 0.48% (n = 360,000) | activation, % at 3 µM | Fluo-8 calcium fluorescence; scaled to maximal ATP response, vehicle zero; in the data active means activation above about 15%;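 further: untransfected CHO-K1 host cells lacking M1 receptor as counterscreen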
CHO-K1 Ca antag = counter-screen for M1 antagonists: effect in parental CHO-K1 cells; ATP-induced calcium, Fluo-8 fluorescence; inhibition, % at 3 µM; AID 602250; actives 0.6% (n = 360,000);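 active means inhibition above a per-plate cutoff, the plate's mean sample inhibition plus 3 SD, cut at about 24% in these data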;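 further: 0% = DMSO plus EC80 ATP and 100% = DMSO alone without ATP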
CHO-K1 Ca PAM = M1 PAM counterscreen hit in parental CHO-K1 cells | ATP EC20, Fluo-8 calcium fluorescence; 0% at ATP EC20, 100% at ATP max | activation, % at 3 µM | actives 0.02% (n = 360,000) | AID 602247;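 active means activation above the run cutoff, the mean activation of all test compounds plus 3 SD, cut at about 40% in these data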;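 further: peak over basal fluorescence ratio in a 140 s read after ATP addition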
OX1R antag-1 = blocks the human orexin 1 receptor | OX1R-expressing cells, FRET antagonist read-out | inhibition, % at 6.6 µM | actives 1.8% (n = 330,000) | O43613; in the data active means inhibition mostly above about 38%, no sharp cut-off; inactive means mostly below about 40%;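 further: 0% = agonist challenge alone and 100% = reference antagonist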
Target sequence (O43613 whole entry, looked up): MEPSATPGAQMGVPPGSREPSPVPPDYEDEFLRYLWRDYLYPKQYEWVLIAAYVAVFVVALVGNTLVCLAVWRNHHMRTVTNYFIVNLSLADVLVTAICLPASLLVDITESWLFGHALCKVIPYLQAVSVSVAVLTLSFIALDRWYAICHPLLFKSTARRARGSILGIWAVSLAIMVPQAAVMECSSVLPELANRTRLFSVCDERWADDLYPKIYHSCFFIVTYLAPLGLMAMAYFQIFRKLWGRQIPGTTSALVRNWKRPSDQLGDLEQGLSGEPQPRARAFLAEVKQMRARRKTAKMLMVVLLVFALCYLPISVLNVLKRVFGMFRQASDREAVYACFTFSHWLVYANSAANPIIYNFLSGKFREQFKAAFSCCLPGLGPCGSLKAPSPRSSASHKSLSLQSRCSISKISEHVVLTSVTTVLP
OX1R antag-2 = blocks the human orexin 1 receptor; inhibition, % at 5 µM; CHO/OX1R cells, Fluo-8 calcium fluorescence, orexin A; O43613; actives 0.43% (n = 330,000);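 active means inhibition above its plate's threshold, mean inhibition of all tested compounds on the plate plus 3 SD, cut at about 37% in these data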;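 further: 0% = orexin A challenge wells and 100% = SB-334867-A antagonist wells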
CHO parental Ca = counter-screen for OX1R antagonists: effect in parental CHO cells; inhibition, % at 5.6 µM; AID 463079; parental CHO-K1, ATP-induced calcium, Fluo-8 fluorescence; actives 0.63% (n = 330,000);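 active means inhibition above that plate's mean sample inhibition plus 3 SD, cut at about 26% in these data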;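 further: 0% = ATP-challenged DMSO wells and 100% = DMSO wells without ATP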
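Material – parental CHO cells · Reagent – ATP stimulus · Compound – single nominal dose of 5.6 µM per compound · Detection – Fluo-8 fluorescence · Read-out basis – percent inhibition of calcium signal · Controls – ATP-challenged DMSO wells low, unchallenged DMSO wells high · Repeats – no replicates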
OX1R Fluo8 conf = confirmation of human orexin 1 receptor antagonists; actives 38% (n = 1,100); shares compounds with OX1R antag-2; CHO/OX1R cells, orexin A calcium Fluo-8 fluorescence; AID 492963; inhibition, % at 5 µM; in the data active means inhibition above about 29%;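 further: 0% = agonist challenge alone and 100% = reference antagonist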
CHO Ca counter = counter-screen for OX1R antagonists: effect in parental CHO cells; shares compounds with OX1R antag-2; parental CHO-K1, ATP-induced calcium, Fluo-8 fluorescence; inhibition, % at 5.6 µM; actives 9.3% (n = 1,100); AID 492965;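 active means inhibition above a per-plate limit, the mean inhibition of that plate's test compounds plus 3 SD, cut at about 25% in these data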;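 further: 0% = ATP challenge with DMSO and 100% = DMSO without ATP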
OX1R HTRF conf = confirmation of human orexin 1 receptor antagonists, HTRF format. OX1R-expressing cells, HTRF antagonist assay. inhibition, % at 6.6 µM. shares compounds with OX1R antag-1. AID 492964. actives 49% (n = 1,800); in the data active means inhibition above about 55%;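 further: CHO cells expressing OX1R stimulated with orexin A at about EC80; 0% = agonist challenge alone and 100% = reference antagonist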
CHO-K1 HTRF = signal in parental CHO-K1 cells, OX1R antagonist counter-screen; shares compounds with OX1R antag-1; HTRF counterscreen; inhibition, % at 6.6 µM; actives 48% (n = 1,800); in the data active means inhibition above about 17%;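 further: 0% = agonist challenge with vehicle and 100% = vehicle alone without agonist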
Numbers without * were called inactive; . = no result given.

SMILES	CHO-K1 Ca ag	CHO-K1 Ca antag	CHO-K1 Ca PAM	OX1R antag-1	OX1R antag-2	CHO parental Ca	OX1R Fluo8 conf	CHO Ca counter	OX1R HTRF conf	CHO-K1 HTRF
Cc1cccc(NS(=O)(=O)c2cc3c4c(c2)C(C)C(=O)N4CCC3)c1 (stereo not drawn)	2	-12	-7	33	29	-13	1	-5	.	.
CCC(CC)NC(=O)CN1CCN(S(=O)(=O)c2cccs2)CC1	1	3	14	.	.	.	.	.	.	.
CCn1c(C)c(C)c2cc(C(=O)Nc3cccc(Cl)c3)ccc21	0	-5	-2	121*	40	28	-6	-11	85*	9
COc1ccc(-n2nc3c(c2NC(=O)C2CC(=O)N(c4ccccc4)C2)CS(=O)(=O)C3)cc1 (stereo not drawn)	0	-6	10	9	-16	-4	.	.	.	.
O=C(CNC(=O)c1cccs1)OCC(=O)c1ccccc1	1	0	7	9	3	2	.	.	.	.
Cc1ccn2cc(C(=O)Nc3ccc4c(c3)OCCO4)nc2c1	0	-24	2	88*	40	-24	10	-1	74*	9
O=C1c2ccccc2NC(c2c(Cl)cccc2Cl)N1Cc1ccccc1 (stereo not drawn)	0	-10	10	82*	27	12	10	-2	46	0
Cc1ncc(CO)c2c1Oc1nc(-c3ccccc3F)nc(SCC(=O)N(C)c3ccccc3)c1C2	5	7	-9	31	31	-4	17	-16	.	.
Cc1ccc([C@@H]2CC=C(C(=O)O)[C@H](c3cccc(F)c3)N2S(=O)(=O)c2ccccc2C)cc1	0	-3	0	71*	50*	-14	26	-3	86*	4
CCCC(=O)Nc1ccc(Sc2ccc([N+](=O)[O-])cc2)cc1	3	18	0	49	38	25	9	10	.	.
FC(F)c1nc2ccccc2[nH]1	0	15	-12	8	-20	10	.	.	.	.
COc1ccccc1CCC(=O)OCC(=O)c1c(N)n(CC(C)C)c(=O)n(C)c1=O	17*	14	-7	49*	24	18	40*	21	20	2
CCOc1ccccc1C(=O)Nc1ccc(C(=O)c2ccccc2)cc1	1	-13	16	55*	17	-21	20	3	67*	18*
CCN(c1ccccc1)S(=O)(=O)c1ccc(Cl)c(NC(=O)COC(=O)C2CC2C)c1 (stereo not drawn)	3	-3	17	17	27	10	-5	-8	.	.
CC(=O)c1c(COC(=O)c2ccco2)nc2ccccc2[n+]1[O-]	4	-13	16	40	-24	-17	.	.	.	.
O=C(Nc1cc(NC(=O)c2ccccc2F)ccc1Cl)c1ccccc1	-1	10	-11	5	-26	-6	.	.	.	.
CC1CC(C)(C)CC2(C1)NC(=O)N(CC(=O)Nc1ccc(N3CCCCC3)cc1)C2=O (stereo not drawn)	1	-1	-13	2	-7	3	.	.	.	.
O=C(Nc1c2c(nn1-c1ccccc1)CS(=O)(=O)C2)c1ccc(Br)o1	1	-9	11	.	.	.	.	.	.	.
Cn1c2ccc(Cl)cc2c2nc3ccccc3nc21	0	-11	14	91*	31	-14	40*	-9	92*	-1
Cc1ccc(CNS(=O)(=O)c2ccc3c(c2)NC(=O)C(C)S3)cc1 (stereo not drawn)	5	-6	-6	9	-14	-12	.	.	.	.
CN(CC(=O)Nc1ccc(Cl)c(C(F)(F)F)c1)CC(=O)NC1CCCCC1	12	2	0	11	38	-5	-22	0	.	.
O=[N+]([O-])c1ccc(/C=N\NS(=O)(=O)c2ccc(F)cc2)o1	0	-3	-17	7	27	1	-3	3	.	.
C=CCn1c2ccccc2c(=O)c2cc(C#Cc3cc(OC)cc(OC)c3)ccc21	0	-12	-4	47*	69*	-15	45*	-16	66*	20*
COc1ccccc1C(=O)NCCC(=O)N1CC=C(c2ccccc2)CC1	0	1	-8	30	-11	-15	.	.	.	.
N#CCC(CNc1ncc(C(F)(F)F)cc1Cl)OC(=O)c1c(F)cccc1F (stereo not drawn)	0	5	-4	25	46	-24	18	-10	.	.
SMILES	CHO-K1 Ca ag	CHO-K1 Ca antag	CHO-K1 Ca PAM	OX1R antag-1	OX1R antag-2	CHO parental Ca	OX1R Fluo8 conf	CHO Ca counter	OX1R HTRF conf	CHO-K1 HTRF
CCOC(=O)C1CN(C(=O)OCC)CC1=NNC(N)=O (stereo not drawn)	0	-10	23	.	.	.	.	.	.	.
COc1ccc(C)cc1NC(=O)C1CCN(S(=O)(=O)c2cccs2)CC1	1	-11	-11	5	-14	-5	.	.	.	.
C=CC(n1cncn1)C(O)(c1ccccc1)c1ccccc1 (stereo not drawn)	-1	-8	2	7	-7	-12	.	.	.	.
CCOc1ccc2nc(N3CCOCC3)nc(C)c2c1	0	-5	7	7	-4	-15	.	.	.	.
COc1cc(C=C2NC(=O)NC2=O)ccc1O	1	-20	27	.	.	.	.	.	.	.
CC(NS(=O)(=O)c1ccc(OCC(=O)Nc2cccc([N+](=O)[O-])c2)cc1)c1ccccc1 (stereo not drawn)	10	5	7	66*	54*	46	60*	18	69*	8
COc1ccc(OC)c(NC(=O)c2csc(Cl)c2OC)c1	-2	7	-10	105*	80*	-19	11	-9	82*	5
C=CCn1c(NCCc2ccccc2)nc2c1c(=O)n(C)c(=O)n2C	6	12	6	16	31	12	10	13	.	.
CCn1c2ccccc2c2cc(NC(=O)c3cccc(OC)c3OC)ccc21	1	6	-1	87*	64*	7	74*	-3	91*	14
O=C(NCc1ccccc1)c1ccc2nnsc2c1	.	.	.	4	-6	5	.	.	.	.
C=C(C)COc1ccc(-c2[nH]ncc2-c2ccccc2OC)c(O)c1	0	3	6	12	35	13	-16	-3	.	.
Cc1ccc(S(=O)(=O)N2[C@@H](c3cccc(Cl)c3)C(C(=O)O)=CC[C@H]2c2ccc(C(C)C)cc2)cc1	2	-14	8	70*	36	10	24	0	77*	7
